Reference: ChEMBL document CHEMBL1149273, “Calcitriol derivatives with two different side chains at C-20. II. Diastereoselective syntheses of the metabolically produced 24(R)-hydroxygemini” (J Med Chem, 2004)
pIC50: −log10 of the molar value.

Key:
[1] = test system: Mus musculus; test: Effect on calcium level in mouse at 1 […] after four diurnal doses; format: functional, organism-based
Method in brief: (§1)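 Mice received four diurnal administrations of drug in Miglyol vehicle, with vehicle-dosed controls, across a series of dose levels. Calcium levels (mg/dL) were then measured and reported with standard errors. The […] was assigned from these calcium levels.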

[2] = test system: Mus musculus; test: Effect on calcium level in mouse at 3 […] after four diurnal doses; format: functional, organism-based; method in brief: as §1
[3] = Maximum tolerated dose in mouse; format: ADME, organism-based; conditions: in vivo
[4] = Inhibition of INFgamma release in MLR cells; format: functional, cell-based; conditions: Homo sapiens
[5] = Inhibition of INFgamma release in MLR cells relative to calcitriol; format: functional, Homo sapiens
[6] = test system: Mus musculus; test: Effect on calcium level in mouse at 0.3 ug/kg after four diurnal doses
[7] = test system: Mus musculus; test: Effect on calcium level in mouse at 10 […] after four diurnal doses; format: functional, organism-based; method in brief: as §1
[8] = test system: Mus musculus; test: Effect on calcium level in mouse at 30 […] after four diurnal doses; format: functional, organism-based; method in brief: as §1
[9] = test system: Mus musculus; test: Effect on calcium level in mouse at 100 […] after four diurnal doses; format: functional, organism-based; method in brief: as §1
[10] = test system: Kidney; test: Metabolic stability in rat kidney perfusate; format: ADME, tissue-based

| SMILES | Calcium level [1] [mg/dL] | Calcium level [2] [mg/dL] | MTD [3] [µg/kg] | pIC50 [4] | Ratio IC50 [5] | Calcium level [6] [mg/dL] | Calcium level [7] [mg/dL] | Calcium level [8] [mg/dL] | Calcium level [9] [mg/dL] | Stability [10] [%] |
| --- | --- | --- | --- | --- | --- | --- | --- | --- | --- | --- |
| C=C1/C(=C\C=C2/CCC[C@]3(C)[C@@H]([C@H](CCCC(C)(C)O)CC[C@@H](O)C(C)(C)O)CC[C@@H]23)C[C@@H](O)C[C@@H]1O | 9.7 | 9.73 | 3 | 10.10 | 2.5 | 9.6 |  |  |  |  |
| CC(C)(O)CCC[C@@H](CC[C@@H](O)C(C)(C)O)[C@H]1CC[C@H]2/C(=C/C=C3C[C@@H](O)C[C@H](O)C3)CCC[C@]12C | 9.53 | 9.9 | > 100 | 8.41 | 160 |  | 9.43 | 9.43 | 9.57 |  |
| CC(C)(O)CCCC(CCCC(C)(C)O)[C@H]1CC[C@H]2/C(=C/C=C3C[C@@H](O)C[C@H](O)C3)CCC[C@]12C |  | 10 | 3 | 10.36 | 1.8 |  | 12.5 | 16.5 |  | 80 |
| C=C1/C(=C\C=C2/CCC[C@]3(C)[C@@H](C(CCCC(C)(C)O)CCCC(C)(C)O)CC[C@@H]23)C[C@@H](O)C[C@@H]1O | 11.1 | 12.3 | < 1 | 11.40 | 0.1 |  | 16.7 |  |  | 80 |
| CC(C)(O)CCC[C@H](CC[C@@H](O)C(C)(C)O)[C@H]1CC[C@H]2/C(=C/C=C3C[C@@H](O)C[C@H](O)C3)CCC[C@]12C | 9.63 | 9.37 | 30 | 9.11 | 31 |  | 9.57 | 9.77 | 10.8 |  |
| C=C1/C(=C\C=C2/CCC[C@]3(C)[C@@H]([C@@H](CCCC(C)(C)O)CC[C@@H](O)C(C)(C)O)CC[C@@H]23)C[C@@H](O)C[C@@H]1O | 9.73 | 9.63 | 3 | 9.24 | 18 | 9.8 |  |  |  |  |
| C=C1/C(=C\C=C2/CCC[C@]3(C)[C@@H]([C@H](C)CCCC(C)(C)O)CC[C@@H]23)C[C@@H](O)C[C@@H]1O [CALCITRIOL] |  |  |  |  |  |  |  |  |  | < 50 |
